Experimental findings from ChEMBL document CHEMBL1687849, “Lauroside B, a megastigmane glycoside from Laurus nobilis (bay laurel) leaves, induces apoptosis in human melanoma cell lines by inhibiting NF-κB activation” (J Nat Prod, 2011) are described below.

Data set [1] relates to A-375. Nature of the data set: Induction of apoptosis in human A375 cells assessed as late apoptotic cells at 20 uM after 48 hrs by annexin V/propidium iodide based flow cytometry. In kind it is functional. In a few lines: (§1)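 A375 cells attached overnight, then treated 48 h with test compound (30 μM) or curcumin (20 μM). Adherent and floating cells pooled, washed in PBS and resuspended at 10^6/mL in HEPES pH 7.4/NaCl/CaCl2 binding buffer. 10^5 cells stained 15 min at room temperature in the dark with FITC-annexin V and PI, then flow cytometry. Quadrants scored as early apoptotic, late apoptotic or necrotic. Three experiments.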

Data set [2] has as its system A-375. Nature of the data set: Induction of apoptosis in human A375 cells assessed as early apoptotic cells at 20 uM after 48 hrs by annexin V/propidium iodide based flow cytometry. The class given is functional. In a few lines: as §1
The subject of data set [3] is A-375. Nature of the data set: Induction of apoptosis in human A375 cells assessed as necrotic apoptotic cells at 20 uM after 48 hrs by annexin V/propidium iodide based flow cytometry. The class given is functional. In a few lines: as §1
Data set [4] concerns SK-MEL-28. Nature of the data set: Antiproliferative activity against human SK-MEL-28 cells at 30 uM after 72 hrs by MTT assay. The class given is functional. As to conditions: SK-MEL-28, 72 h. The method, boiled down:
(§2)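 Cells grown in DMEM with 10% FBS, glutamine, HEPES and antibiotics at 37 °C, 5% CO2. Seeded at 1×10^4 cells/well and treated at 3, 10 or 30 μM for 24, 48 or 72 h. MTT (5 mg/mL stock) then added for 3 h at 37 °C. Crystals dissolved in 50% DMF/20% SDS pH 4.5; OD read at 620 nm. n = 3, mean ± SEM, ANOVA with Bonferroni.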

Data set [5] concerns A-375. Description: Induction of apoptosis in human A375 cells assessed as necrotic apoptotic cells at 30 uM after 48 hrs by annexin V/propidium iodide based flow cytometry. In kind it is functional. In a few lines: as §1
For data set [6], the system named is A-375. Description: Inhibition of NF-kappaB DNA binding activity in human A375 cells at 30 uM after 1 hr by electrophoretic mobility shift assay. In kind it is cell-based. The method, boiled down: (§3)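 A375 cells treated at 30 μM; whole-cell extracts taken at 0, 1, 2, 4, 8 and 24 h. Extract (12 μg protein in 0.1% Triton X-100 buffer) incubated 30 min with 32P-labelled κB probe. Complexes resolved on nondenaturing 4% polyacrylamide gel and quantified by phosphorimaging, normalized to the nonspecific protein-DNA complex in the same lane. Three experiments.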

Data set [7] has as its system A-375. Description: Inhibition of NF-kappaB DNA binding activity in human A375 cells at 30 uM after 4 hrs by electrophoretic mobility shift assay. In kind it is cell-based. The method, boiled down:
as §3

Data set [8] has as its system WM-115. Description: Antiproliferative activity against human WM115 cells after 24 to 72 hrs by MTT assay. The class given is functional, cell-based. The method, boiled down:
as §2

Data set [9] relates to SK-MEL-28. Nature of the data set: Antiproliferative activity against human SK-MEL-28 cells after 24 to 72 hrs by MTT assay. The class given is functional, cell-based. In a few lines:
as §2

For data set [10], the system named is WM-115. Nature of the data set: Antiproliferative activity against human WM115 cells at 3 to 30 uM by MTT assay. In kind it is functional, cell-based. As to conditions: TDE = time-dependent effect. The method, boiled down:
as §2

The subject of data set [11] is WM-115. Description: Antiproliferative activity against human WM115 cells at 30 uM after 72 hrs by MTT assay. As to conditions: WM-115, 72 h. The class given is functional. The method, boiled down: as §2
Data set [12] concerns A-375. Description: Activation of caspase 3 in human A375 cells assessed as reduction in pro-caspase 3 at 30 uM by Western blot analysis. In kind it is functional, cell-based. As to conditions: TDE = time-dependent effect. In a few lines:
(§4)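 Whole-cell A375 lysates collected 0, 1, 2, 4 and 8 h after 30 μM treatment, made in Tris/HCl pH 7.4 buffer with 0.1% Triton X-100, EDTA, vanadate, PMSF and protease inhibitors. 20 μg protein per lane on SDS-PAGE and nitrocellulose. Probed overnight at 4 °C for pro-caspase-3 and PARP, with β-actin; HRP secondary, ECL detection. Three separate experiments.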

The test system of data set [13] is A-375. Description: Antiproliferative activity against human A375 cells at 30 uM after 72 hrs by MTT assay. In kind it is functional. The settings on record: A-375, 72 h. In a few lines:
as §2

Data set [14] can be described thus: Decrease in NFkappaB-mediated c-FLIP gene expression in human A375 cells at 30 uM after 8 hrs by Western blot analysis. The class given is cell-based. The settings on record: A-375.
Data set [15] has as its system A-375. Description: Inhibition of NF-kappaB activation in human A375 cells assessed as IkappaB-alpha degradation at 30 uM by Western blot analysis. In kind it is cell-based. As to conditions: TDE = time-dependent effect. The method, boiled down: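 A375 cells treated at 30 μM for 1, 2, 4 and 8 h. Cytosolic extracts (40 μg protein) run on SDS-PAGE and transferred to nitrocellulose. Probed overnight at 4 °C for IκB-α, HRP secondary, ECL detection. Three separate experiments.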

Data set [16] is described as follows: Antiproliferative activity against human NHEM at 3 to 30 uM after 24 to 72 hrs by MTT assay. In a few lines:
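Normal human epidermal melanocytes grown in melanocyte growth medium 2. Seeded at 1×10^4 cells/well and treated at 3, 10 or 30 μM for 24, 48 or 72 h. MTT (5 mg/mL stock) then added for 3 h at 37 °C. Formazan dissolved in 50% DMF/20% SDS pH 4.5; absorbance at 620 nm.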

Data set [17] relates to A-375. Nature of the data set: Induction of apoptosis in human A375 cells assessed as late apoptotic cells at 30 uM after 48 hrs by annexin V/propidium iodide based flow cytometry. The class given is functional. In a few lines:
as §1

For data set [18], the system named is A-375. Description: Activation of caspase 3 in human A375 cells assessed as cleavage of substrate PARP at 30 uM by Western blot analysis. In kind it is functional, cell-based. The method, boiled down:
as §4

Data set [19] has as its system A-375. Description: Inhibition of NF-kappaB DNA binding activity in human A375 cells at 30 uM after 24 hrs by electrophoretic mobility shift assay. The class given is cell-based. The method, boiled down: as §3
The test system of data set [20] is A-375. Nature of the data set: Antiproliferative activity against human A375 cells after 24 to 72 hrs by MTT assay. In kind it is functional, cell-based. In a few lines:
as §2

Data set [21] has as its system A-375. Description: Inhibition of NF-kappaB DNA binding activity in human A375 cells at 30 uM after 8 hrs by electrophoretic mobility shift assay. In kind it is cell-based. The method, boiled down:
as §3

Data set [22] concerns A-375. Nature of the data set: Antiproliferative activity against human A375 cells at 3 to 30 uM by MTT assay. The class given is functional, cell-based. As to conditions: TDE = time-dependent effect. In a few lines: as §2
Data set [23] has as its system A-375. Nature of the data set: Induction of apoptosis in human A375 cells assessed as early apoptotic cells at 30 uM after 48 hrs by annexin V/propidium iodide based flow cytometry. In kind it is functional. The method, boiled down:
as §1

Data set [24] is described as follows: Decrease in NFkappaB-mediated XIAP gene expression in human A375 cells at 30 uM after 8 hrs by Western blot analysis. The settings on record: A-375. In kind it is cell-based.
For data set [25], the system named is SK-MEL-28. Description: Antiproliferative activity against human SK-MEL-28 cells at 3 to 30 uM by MTT assay. The class given is functional, cell-based. The settings on record: TDE = time-dependent effect. The method, boiled down:
as §2

Data set [26] relates to A-375. Description: Inhibition of NF-kappaB DNA binding activity in human A375 cells at 30 uM after 2 hrs by electrophoretic mobility shift assay. In kind it is cell-based. The method, boiled down:
as §3

Activity calls are given as the source filed them. The calls are words filed in the database; no cut-off is given here.

On to `COc1cc(/C=C/C(=O)CC(=O)/C=C/c2ccc(O)c(OC)c2)ccc1O` [CURCUMIN], for which the Activity in the data set on A-375 [1] came out at 80%; in the data set on A-375 [2] it was 3.4%; in the data set with A-375 [3] it was 10.3%.
With `C[C@H](/C=C/[C@@]1(O)[C@H](CO)CC(=O)CC1(C)C)O[C@@H]1O[C@H](CO)[C@@H](O)[C@H](O)[C@H]1O` [LAUROSIDE B], the inhibition at 30 µM in the data set on SK-MEL-28 [4] worked out at 33%; in the data set on WM-115 [11], 50%; in the data set on A-375 [13], 65%. Also, the Activity with A-375 [5] was 5.1%; in the data set with A-375 [12], “tde”; with A-375 [15], “tde”; in data set [16] it was “Non-toxic”; in the data set with A-375 [17], 35%; in the data set with A-375 [23], 0.6%. Also, the inhibition was 6% in the data set with A-375 [6]; 60% with A-375 [7]; “Dose-dependent effect” in the data set on WM-115 [8]; “Dose-dependent effect” in the data set with SK-MEL-28 [9]; “tde” with WM-115 [10]; 100% with A-375 [19]. Further, the inhibition entry is “Dose-dependent effect” with A-375 [20]; 86% with A-375 [21]; “tde” in the data set with A-375 [22]; “tde” in the data set with SK-MEL-28 [25]; 20% with A-375 [26]. Moreover, the result (in [14]; in the data set with A-375 [18]; in [24]) was Active.
